Screening results deposited in PubChem BioAssay by several laboratories.
Shown are actives, neighbours in structure and some others; about 3.1% of the full set was active somewhere.
CTSL1 counter: Fasciola hepatica cathepsin L1 inhibitors, primary screen, counter-screen for PFM18AAP inhibitor project, biochemical, QFRET, fluorogenic peptide substrate; recombinant F. hepatica cathepsin L1, Z-Leu-Arg-MCA fluorescence; inhibition, % at 5.96 µM; hit rate 0.49% among 300,000; AID 1906, 2009;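 active = inhibition above the mean of all tested compounds plus 3 SD, set per screening campaign, cut at about 17% in these data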;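 note: 0% = plate median of test compound wells and 100% = 1 µM Z-Phe-Ala-diazomethylketone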
core dimer inh: inhibitors of HCV core protein dimerization, primary screen, biochemical, TR-FRET, high-throughput; hit rate 0.33% among 300,000; TR-FRET GST/Flag-core106 dimerization, 1536-well; AID 1899, 2009; inhibition, % at 5 µM;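 active = inhibition above the mean of all tested compounds plus 3 SD, set per screening campaign, cut at about 45% in these data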
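Assay system – GST-tagged and Flag-tagged HCV core protein residues 1-106 · Quantity – core106 proteins, GST 13.5 nM and Flag 17 nM · Benchmarks – unlabelled core106 and no-GST-core106 wells · Read-out basis – percent inhibition of core106 dimerization signal · Detection – time-resolved FRET, ex 340 nm, em 617 and 671 nm · Schedule – 4 h at 22.5 °C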
NadD inh: inhibitors of S. aureus NadD, primary screen, biochemical, colorimetric, uHTS; Nicotinate-nucleotide adenylyltransferase NadD (Staphylococcus aureus N315); purified NadD enzyme, colorimetric absorbance read-out; inhibition, % at 20 µM; hit rate 0.78% among 360,000; AID 602399, 2012; in the data active = inhibition above about 26%
Myeloid diff 2: induction of myeloid progenitor differentiation, primary screen, cell-based, flow cytometry, MLPCN library. ER-HoxA9 myeloid progenitors, lysozyme-GFP differentiation. calls only at 10 µM. hit rate 1% among 360,000. AID 624256, 2012;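 active = normalized GFP-positive differentiation at or above the plate's own cutoff, the solvent-only control mean plus 3 SD; inconclusive = no clear call, values can overlap the other calls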;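 note: cells exposed to compound for four days before flow analysis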
PP5 primary: PP5 phosphatase inhibitors, primary screen, biochemical, fluorescence | purified PP5c, OMFP substrate fluorescence | Serine/threonine-protein phosphatase 5 (Homo sapiens), P53041 | inhibition, % at 6.7 µM | hit rate 0.18% among 320,000 | AID 1987, 2009;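 active = inhibition above the campaign's mean inhibition across all tested compounds plus 3 SD, cut at about 9.5% in these data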;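 note: 0% = DMSO only and 100% = 100 µM cantharidin control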
Target sequence (P53041 whole entry, looked up): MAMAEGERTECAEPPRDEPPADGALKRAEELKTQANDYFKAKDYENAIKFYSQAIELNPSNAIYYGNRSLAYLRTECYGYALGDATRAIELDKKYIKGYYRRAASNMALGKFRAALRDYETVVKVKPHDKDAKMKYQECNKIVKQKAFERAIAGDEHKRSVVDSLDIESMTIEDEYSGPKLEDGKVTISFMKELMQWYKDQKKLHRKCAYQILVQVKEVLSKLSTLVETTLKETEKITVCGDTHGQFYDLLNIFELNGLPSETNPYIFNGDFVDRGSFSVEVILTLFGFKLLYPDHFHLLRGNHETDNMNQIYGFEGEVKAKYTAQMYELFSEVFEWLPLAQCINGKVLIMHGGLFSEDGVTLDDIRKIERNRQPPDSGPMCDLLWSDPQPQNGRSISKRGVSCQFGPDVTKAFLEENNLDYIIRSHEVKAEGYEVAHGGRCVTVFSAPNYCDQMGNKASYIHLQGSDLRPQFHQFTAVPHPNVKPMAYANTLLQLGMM
PP1 counter: PP1-alpha phosphatase inhibitors, primary screen, counter-screen for PP5 inhibitor project, biochemical, fluorescence, OMFP substrate, single point; inhibition, % at 6.7 µM; AID 2235, 2010; hit rate 0.9% among 320,000; purified PP1alpha;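 active = inhibition above the mean inhibition of all tested compounds plus 3 SD, computed separately for each screening campaign, cut at about 15% in these data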
Myeloid diff: inducers of myeloid progenitor differentiation, confirmation, cell-based, GFP/Mac1 flow cytometry, cherry pick 01. shares compounds with Myeloid diff 2. ER-HoxA9 myeloid progenitors, GFP/Mac1 double-positive flow. hit rate 2% among 2,300. AID 651706, 2012. calls only;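 active = share of green or green-and-red cells above 9 and 9% in run 1 or 4 and 3% in run 2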
GFP autofluor: compound fluorescence in myeloid differentiation counter-screen. AID 651707. shares compounds with Myeloid diff 2. fluorescence response, % (no concentration beside the values). ER-HoxA9 myeloid progenitors, no estrogen, GFP autofluorescence flow cytometry; vehicle wells 0%, positive control 100%. hit rate 7.4% among 2,300;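 active = over 5% cells positive for green fluorescent reporter, or over 2% positive for both it and APC stain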;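 note: range taken on the double positive population between DMSO and positive control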
Starred values were filed as active, the others as inactive; i = inactive; ? = inconclusive; . = no result given; + = active, no number.

SMILES	CTSL1 counter	core dimer inh	NadD inh	Myeloid diff 2	PP5 primary	PP1 counter	Myeloid diff	GFP autofluor
O=Cc1cccc(OC(=O)Nc2ccccc2)c1	-1	-2	1	i	6	-5	.	.
CCOC(=O)c1c(C)[nH]c(C(=O)OCC(O)=C(C#N)c2nc3ccccc3[nH]2)c1C	.	.	10	i	.	.	.	.
Cc1cc(/C=C(\C#N)c2nc3ccccc3[nH]2)c(C)n1C	6	-15	9	i	1	-4	.	.
COc1cc(C(=O)NCCC(=O)NCc2c(F)cc(F)cc2F)cc(OC)c1OC	4	-9	-1	i	2	3	i	0
CCN(CC)CCNC(=O)c1cc2c(-c3ccc(Cl)cc3)nn(C)c2s1	-3	6	-5	+	2	-8	i	0
CCC(=Nc1ccccc1O)C1=C(O)CC(c2ccccc2)CC1=O (stereo not drawn)	-1	-5	3	i	3	-2	i	6.6*
CC(C)Cn1c(N)c(C(=O)COC(=O)c2cnccn2)c(=O)n(C)c1=O	-1	9	3	+	1	0	i	1
CC(C)=C1CCC(C)CC1=NNC(N)=S (stereo not drawn)	.	.	6	i	.	.	.	.
NC(=O)C1CCN(C(=O)c2ccc(Cl)c(S(=O)(=O)N3CCCCCC3)c2)CC1	.	.	1	i	.	.	.	.
Cc1ccc(NC(=O)CN2CCN(S(=O)(=O)c3ccc4c(c3)OCCO4)CC2)c(C)c1	.	.	3	i	.	.	.	.
Nc1nnc(CCOc2ccccc2Cl)s1	1	1	-2	i	3	-1	i	0
COC(=O)CCC(=O)OC1(C)C(=O)C=C2C=C(C3CC3)N(Cc3ccccc3)C=C2C1=O (stereo not drawn)	-2	6	1	i	6	5	.	.
CC(C(=O)NCCc1ccccc1)N1c2cccc3cccc(c23)S1(=O)=O (stereo not drawn)	1	7	-5	i	-1	0	.	.
CCN1CC(C)(C)N(C(=O)c2ccccc2)CC1(C)C	.	.	1	i	.	.	.	.
C=CCn1c(C)c(C(C)=O)c(N2CCN(c3ccccc3)CC2)nc1=S	1	0	10	+	1	4	i	2
Cc1ccnc(NC(=O)c2cccc(S(=O)(=O)NCc3ccccc3)c2)c1	-1	-7	-2	i	2	3	.	.
COC(=O)c1ccc(N2C(c3cc(OC)cc(OC)c3)=Cc3ccc(OC)cc3C2CC(=O)c2ccco2)cc1 (stereo not drawn)	.	.	22	i	.	.	.	.
Cc1n[nH]c(C)c1N1C(=O)c2cccc3c(Br)ccc(c23)C1=O	0	7	-2	i	-1	1	i	0
O=C(O)c1ccc(N=Cc2nc(-c3ccco3)oc2O)cc1	4	-2	-7	i	-1	0	.	.
O=C(CSc1nc2ccsc2c(=O)n1NC(=O)c1ccccc1)Nc1nccs1	3	-1	1	+	-2	-2	i	0
COc1ccc([C@H]2CC(=O)C=C(c3ccnc4ccc(Cl)cc34)C2)cc1	.	.	0	i	2	3	.	.
COCCS(=O)(=O)N(Cc1ccccc1)[C@H](C(=O)OC)C(C)C	.	.	4	i	.	.	.	.
CN(C(=O)COC(=O)c1ccc[nH]c1=O)C1CCCCC1	-1	-2	-2	i	1	-5	i	1
CCCC(=O)Nc1cc(-c2nc3ncccc3o2)ccc1C	-3	-2	1	.	-2	-3	i	0
CC(=O)NC1CC2CCCC(C1)N2S(=O)(=O)c1cccc(F)c1 (stereo not drawn)	-1	-4	4	+	-3	-3	i	0
SMILES	CTSL1 counter	core dimer inh	NadD inh	Myeloid diff 2	PP5 primary	PP1 counter	Myeloid diff	GFP autofluor
Cc1ccc(O)c(NC(=O)CCC2CCCCC2)c1	2	2	-8	i	4	2	i	0
NC(=O)C1Cc2ccccc2CN1C(=O)c1cc(C2CC2)nn1-c1ccccc1 (stereo not drawn)	.	.	-3	i	.	.	.	.
O=S(=O)(Nc1cccc(-c2ccc(N3CCCCCC3)nn2)c1)c1ccc(F)cc1	1	16	14	i	3	5	.	.
Cc1cc(N2CCN(C(=O)c3[nH]c(C(F)(F)F)nc3-c3ccccc3)CC2)c2ccccc2n1	.	.	-2	i	.	.	i	82*
CCCCCC(=O)N1C[C@H](O)[C@@H](n2cc(C3CC3)nn2)C[C@@H]1c1ccc(Cl)cc1	.	.	2	i	.	.	.	.
Cn1c(=O)c(-c2ccccc2[N+](=O)[O-])c(Cl)c2ccccc21	6	3	-2	i	0	2	.	.
COC(=O)[C@]1(C)N[C@H](CN(C)C(=O)Nc2ccc(Cl)cc2)[C@@H]2C(=O)N(C)C(=O)[C@@H]21	.	.	1	i	.	.	.	.
COc1ccc(C(=O)CSc2ncnc3nc[nH]c23)cc1	2	-3	-7	+	1	-3	i	0
C=C(C(=O)c1ccccc1)C(C)CC(=O)c1ccccc1 (stereo not drawn)	-1	5	-2	i	2	-1	i	99*
CCc1nnc(NC(=O)CCS(=O)(=O)Cc2ccccc2)s1	-2	4	2	+	3	-1	i	1
O=C(NCc1ccccc1Cl)C1CCCN(S(=O)(=O)c2cccc3nsnc23)C1 (stereo not drawn)	-1	0	0	i	-2	0	i	0
Cc1cc(/C=C(\C#N)c2nnc(N3CCOCC3)n2-c2ccccc2)c(C)n1-c1ccccc1	6	5	.	.	-1	0	.	.
Cc1ccc(NC(=O)CCC(=O)c2cccs2)c(Br)c1	1	5	0	i	-1	-4	.	.
CC(=O)c1cccc(OCC(=O)N(C)CC(=O)NCc2ccco2)c1	.	.	13	i	.	.	.	.
COc1ccc(-n2c(N)c(C(=O)NCc3ccco3)c3nc4ccccc4nc32)c(OC)c1	8	7	9	+	5	5	i	4
c1ccc(NC2=Nc3ccccc3CC2)cc1	-3	7	1	+	3	-1	i	0
COc1ccccc1OCCCN1C(=O)C(=O)c2cccc(C)c21	-3	2	-2	i	1	1	.	.
